Measured values published in ChEMBL document CHEMBL3045292, “Synthesis and herbicidal activity of 2-(7-fluoro-3-oxo- 3,4-dihydro-2H-benzo[b][1,4]oxazin-6-yl)isoindoline-1,3-diones” (J Agric Food Chem, 2005).

Tests used:
[1] = tested on: Echinochloa crus-galli; experiment: Herbicidal activity against Echinochloa crus-galli (barnyard grass) (barnyard grass) assessed as weed growth inhibition at 75 g/ha pre-emergence treatment […]; format: functional; settings: read-out: GI
Outline: (§1)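 Pot-grown plants in the greenhouse, in clay soil (pH 6.5, 1.6% organic matter, 37.3% clay, CEC 12.1 cmol/kg). Compound was made up as a 100 g/L emulsified concentrate (DMF, Tween-80), diluted in water and sprayed at 75 g ai/ha. Pre-emergence spraying was 24 h after sowing; post-emergence at two-leaf (dicots) or one-leaf (monocots) stage. Untreated and DMF controls. Percent growth inhibition scored visually 15 days post-treatment.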

[2] = tested on: Setaria viridis; experiment: Herbicidal activity against Setaria viridis (green foxtail) assessed as weed growth inhibition at 75 g/ha pre-emergence treatment […]; format: functional; settings: read-out: GI; outline: as §1
[3] = tested on: Abutilon theophrasti; experiment: Herbicidal activity against Abutilon theophrasti (velvetleaf) assessed as weed growth inhibition at 75 g/ha pre-emergence treatment […]; format: functional; settings: read-out: GI; outline: as §1
[4] = tested on: Chenopodium album; experiment: Herbicidal activity against fat hen Chenopodium album assessed as weed growth inhibition at 75 g/ha post-emergence treatment […]; format: functional; settings: read-out: GI; outline: as §1
[5] = tested on: Digitaria sanguinalis; experiment: Herbicidal activity against crabgrass Digitaria sanguinalis(hairy crabgrass) assessed as weed growth inhibition at 75 g/ha post-emergence treatment […]; format: functional; settings: read-out: GI; outline: as §1
[6] = tested on: Chenopodium album; experiment: Herbicidal activity against fat hen Chenopodium album assessed as weed growth inhibition at 75 g/ha pre-emergence treatment […]; format: functional; settings: read-out: GI; outline: as §1
[7] = tested on: Digitaria sanguinalis; experiment: Herbicidal activity against crabgrass Digitaria sanguinalis(hairy crabgrass) assessed as weed growth inhibition at 75 g/ha pre-emergence treatment […]; format: functional; settings: read-out: GI; outline: as §1
[8] = tested on: Digitaria sanguinalis; experiment: Herbicidal activity against crabgrass Digitaria sanguinalis(hairy crabgrass) assessed as weed growth inhibition at post-emergence treatment […]; format: functional, organism-based; outline: as §1
[9] = tested on: Echinochloa crus-galli; experiment: Herbicidal activity against Echinochloa crus-galli (barnyard grass) (barnyard grass) assessed as weed growth inhibition at 75 g/ha post-emergence treatment […]; format: functional; settings: read-out: GI; outline: as §1
[10] = tested on: Abutilon theophrasti; experiment: Herbicidal activity against Abutilon theophrasti (velvetleaf) assessed as weed growth inhibition at post-emergence treatment […]; format: functional, organism-based; outline: as §1
[11] = tested on: Setaria viridis; experiment: Herbicidal activity against Setaria viridis (green foxtail) assessed as weed growth inhibition at 75 g/ha post-emergence treatment […]; format: functional; settings: read-out: GI; outline: as §1
[12] = tested on: Amaranthus blitum; experiment: Herbicidal activity against Amaranthus blitum assessed as weed growth inhibition at 75 g/ha pre-emergence treatment […]; format: functional; settings: read-out: GI; outline: as §1
[13] = tested on: Abutilon theophrasti; experiment: Herbicidal activity against Abutilon theophrasti (velvetleaf) assessed as weed growth inhibition at 75 g/ha post-emergence treatment […]; format: functional; settings: read-out: GI; outline: as §1
[14] = tested on: Amaranthus blitum; experiment: Herbicidal activity against Amaranthus blitum assessed as weed growth inhibition at 75 g/ha post-emergence treatment […]; format: functional; settings: read-out: GI; outline: as §1

For `O=C1COc2cc(F)c(N3C(=O)c4ccccc4C3=O)cc2N1CC#CI`, the inhibition of growth at 75 g/ha [1] was less than 50%, the inhibition of growth at 75 g/ha [2] was 50% and the inhibition of growth at 75 g/ha [3] was greater than 80%. For the same molecule, the inhibition of growth at 75 g/ha [4] was greater than 80%, the inhibition of growth at 75 g/ha [5] was 50% and the inhibition of growth at 75 g/ha [6] was greater than 80%. It also gave an inhibition of growth at 75 g/ha [7] greater than 80%, an IC50 [8] of 68 g/ha and an inhibition of growth at 75 g/ha [9] of less than 50%. For the same molecule, the IC50 [10] was 3.9 g/ha, the inhibition of growth at 75 g/ha [11] was 50% and the inhibition of growth at 75 g/ha [12] was greater than 80%. The inhibition of growth at 75 g/ha [13] was greater than 80% and the inhibition of growth at 75 g/ha [14] was greater than 80%.
Molecule `N#CCN1C(=O)COc2cc(F)c(N3C(=O)c4ccccc4C3=O)cc21` has an inhibition of growth at 75 g/ha [1] of less than 50%, an inhibition of growth at 75 g/ha [2] of less than 50% and an inhibition of growth at 75 g/ha [3] of less than 50%. It also gave an inhibition of growth at 75 g/ha [4] of less than 50%, an inhibition of growth at 75 g/ha [5] of 50% and an inhibition of growth at 75 g/ha [6] of less than 50%. It also gave an inhibition of growth at 75 g/ha [7] of less than 50%, an IC50 [8] of 57 g/ha and an inhibition of growth at 75 g/ha [9] of less than 50%. It also gave an IC50 [10] of 92 g/ha, an inhibition of growth at 75 g/ha [11] of less than 50% and an inhibition of growth at 75 g/ha [12] of less than 50%. The inhibition of growth at 75 g/ha [13] was less than 50% and the inhibition of growth at 75 g/ha [14] was less than 50%.
`C#CCN1C(=O)COc2cc(F)c(N3C(=O)c4ccccc4C3=O)cc21` gave an inhibition of growth at 75 g/ha [1] of less than 50%, an inhibition of growth at 75 g/ha [2] of less than 50% and an inhibition of growth at 75 g/ha [3] greater than 80%. It also gave an inhibition of growth at 75 g/ha [4] greater than 80%, an inhibition of growth at 75 g/ha [5] greater than 80% and an inhibition of growth at 75 g/ha [6] greater than 80%. The inhibition of growth at 75 g/ha [7] was greater than 80%, the IC50 [8] was 17 g/ha and the inhibition of growth at 75 g/ha [9] was greater than 80%. For the same molecule, the IC50 [10] was 7.5 g/ha, the inhibition of growth at 75 g/ha [11] was greater than 80% and the inhibition of growth at 75 g/ha [12] was greater than 80%. For the same molecule, the inhibition of growth at 75 g/ha [13] was greater than 80% and the inhibition of growth at 75 g/ha [14] was greater than 80%.
